According to PMC7216793 (Molecular pharmaceutics, 2020):

How the values were obtained:
[1] = kinetics of ring opening and closing by UV absorbance at 246 nm; assay type: physicochemical; conditions: UV 246 nm, aqueous 0.1 N HCl
Procedure, shortened: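 Four replicate wells, each with 5 μL of 1 mM closed form plus 75 μL aqueous acid (0.1 N HCl; final 62.5 μM). A246 read every 30 s for 260 min, with a DMSO-containing buffer blank subtracted. Averaged absorbance-time curves (n = 4) were fitted by first-order kinetics to give k and half-life.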

[2] = system: airway resistance induced with methacholine; conditions: airway resistance induced with 25 mg/ml methacholine; cited from earlier work
[3] = oral dosages of 1000 mg/kg; cited from earlier work
[4] = kinetics of ring opening and closing by 1H-NMR; assay type: physicochemical; conditions: 0.1 N DCl in 50:50 D2O:d6-DMSO
[5] = logD oct/wat at different pH; assay type: physicochemical; conditions: 1-octanol/buffered water, 24 h
Procedure, shortened: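 Shake-flask partition of the closed form. 200 μL of 2.5 mM in 1-octanol was added to 300 μL water-saturated octanol and 500 μL octanol-saturated buffer (pH 1–9). Vials were shaken overnight and left 1 h to separate. Aliquots of each layer were diluted in octanol or buffer and read at 270 nm (isosbestic). Concentrations came from per-phase calibration curves. Run in triplicate.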

[6] = mass spectrometry analysis of pH dependent ratio of closed and open MIDD0301; assay type: physicochemical
Procedure, shortened: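 Closed form at 50 μM in water was brought to pH 1 with 0.1 M HCl. It was then stepped up to pH 9 with 10% ammonium hydroxide, taking an aliquot at each pH. Aliquots stood 24 h at rt, then final pH was measured. Each was infused directly into the MS without LC or added solvent. Closed:open ratio came from peak heights at 414 and 432 m/z.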

[7] = acid titration of basic MIDD0301 solution with 1 N HCl; assay type: physicochemical; conditions: 50 μM in 0.1 N NaOH, water with 30 % DMSO; nonlinear regression
[8] = pharmacokinetic study in mice: blood, lung and brain concentrations by LC-MS/MS; assay type: in vivo, Swiss Webster mice
Procedure, shortened: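 Six-week-old female Swiss Webster mice (SPF) received closed or open form by intragastric gavage at 25 mg/kg in various vehicles (n = 4). At 60 min, heparinised blood was drawn by cardiac puncture and non-perfused brain and lungs were harvested. Samples were extracted in methanol with internal standard. Both forms were quantified by LC-MS/MS (C18; methanol/water, 0.1% formic acid; positive mode).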

[9] = spectrophotometric pH transition; assay type: physicochemical; conditions: absorbance difference at 252 and 292 nm vs pH
Procedure, shortened: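 Closed or open form at 50 μM (1% DMSO), in buffers adjusted to 0.1 M ionic strength with KCl: 50 mM phosphoric acid pH 1–2, 50 mM acetate pH 3–5, 50 mM phosphate pH 6–8, 12.5 mM borate pH 9. After 24 h at rt, spectra were read 230–400 nm, DMSO blank subtracted (two experiments, duplicate). Summed absorbance differences at 252/292 nm vs pH were fitted by nonlinear regression.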

[10] = 28 day dosing of 100 mg/kg; cited from earlier work
[11] = system: asthmatic mice (ovalbumin sensitized and challenged model); conditions: cited from earlier work
[12] = shake flask solubility at different pH, UV at 270 nm; assay type: physicochemical; conditions: 24 h shake flask
Procedure, shortened: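 2 mg closed form in 200 μL buffered water was shaken 24 h in a closed vial. It was centrifuged 5 min at 16000 × g and supernatant pH was measured. Three 10 μL aliquots were diluted into 50:50 methanol/25 mM phosphate pH 10 and read at 270 nm. Concentration came from a calibration curve in the same diluent. Three independent measurements per pH.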

[13] = earlier work, no reference given; cited from earlier work
ASM = conditions: cited from earlier work
[14] = mice, 25 mg/kg oral, 60 min, Entry 1: 2.5 % PEG400, 98 % HPMC (2 % in water), pH 6.1
[15] = mice, 25 mg/kg oral, 60 min, Entry 2: 40 % propylene glycol, 60 % HPMC (2 % in water), pH 5.9
[16] = mice, 25 mg/kg oral, 60 min, Entry 4: 2.5 % PEG400, 98 % HPMC (2 % in PBS, pH 7.4)
[17] = mice, 25 mg/kg oral, 60 min, Entry 4: 2.5 % PEG400, 98 % HPMC (2 % in PBS, pH 7.4), listed as Closed MIDD0301, 25 mg/kg
[18] = mice, 25 mg/kg oral, 60 min, Entry 4: 2.5 % PEG400, 98 % HPMC (2 % in PBS, pH 7.4), listed as closed MIDD0301, 25 mg/kg
[19] = mice, 25 mg/kg oral, 60 min, Entry 5: pretreatment with omeprazole (30 mg/kg), 2.5 % PEG400, 98 % HPMC (2 % in PBS)

## C[C@H]1N=C(c2ccccc2F)c2cc(Br)ccc2-n2cnc(C(=O)O)c21 [MIDD0301]
[1]; 62.5 μM
  kacid, conversion of closed to open MIDD0301: 0.142 min⁻¹
[1]
  half-life in 0.1 N HCl: 4.8 min
[2]
  nebulized dose sufficient to overcome airway resistance: 0.8 mg/kg
[3]
  CNS effects in sensorimotor studies: no CNS effects
[4]; 2.4 mM, pseudo first order
  kacid, conversion of closed to open MIDD0301: 0.050 min⁻¹
[4]
  half-life of ring opening: 13.7 min
[5]
  pH range of highest concentration in 1-octanol: 2–5
[6]; 0.1 N HCl, after 24 h
  closed MIDD0301 remaining by MS: 10%
[6]; pH 6, after 24 h
  open MIDD0301 share by MS: 17%
[6]; pH 7 and higher, 24 h
  open MIDD0301 share by MS: 2%
[6]; water, 24 h, MS 414 vs 432 m/z
  calculated equilibrium pH (equal peak heights of closed and open form): 4.3
[6]; water, MS
  pH range in which the equilibrium between open and closed form was observed: 4–5
[7]
  pH of inflection, acid titration: 4.69
[8]; all biological samples, all formulations
  percentage of open MIDD0301 in comparison to closed MIDD0301: ≤ 4%
[8]; [14]
  Concentration of closed MIDD0301, Brain: 87 ± 27 nM
  Concentration of open MIDD0301, Blood: 9 ± 3 nM
  Concentration of open MIDD0301, Brain: 3 ± 1 nM
  Concentration of open MIDD0301, Lung: 5 ± 2 nM
  open MIDD0301, % of closed MIDD0301, Blood: 3%
  open MIDD0301, % of closed MIDD0301, Brain: 2%
  open MIDD0301, % of closed MIDD0301, Lung: 2%
[8]; mice, 25 mg/kg oral, 60 min, Entry 1, blood, lung, brain
  concentration of open MIDD0301 as % of closed MIDD0301, all samples: 2–3%
[8]; [15]
  Concentration of closed MIDD0301, Brain: 104 ± 42 nM
  Concentration of open MIDD0301, Blood: 6 ± 2 nM
  Concentration of open MIDD0301, Brain: 3 ± 1 nM
  Concentration of open MIDD0301, Lung: 9 ± 2 nM
  open MIDD0301, % of closed MIDD0301, Blood: 3%
  open MIDD0301, % of closed MIDD0301, Brain: 3%
  open MIDD0301, % of closed MIDD0301, Lung: 2%
[8]; [16]
  Concentration of closed MIDD0301, Brain: 130 ± 24 nM
  Concentration of open MIDD0301, Blood: 18 ± 14 nM
  Concentration of open MIDD0301, Brain: 4 ± 3 nM
  Concentration of open MIDD0301, Lung: 28 ± 19 nM
  open MIDD0301, % of closed MIDD0301, Blood: 4%
  open MIDD0301, % of closed MIDD0301, Brain: 3%
  open MIDD0301, % of closed MIDD0301, Lung: 2%
[8]; [17]
  Concentration of closed MIDD0301, Blood: 413 ± 116 nM
  Concentration of closed MIDD0301, Lung: 1745 ± 1121 nM
[8]; [18]
  Concentration of closed MIDD0301, Blood: 413 nM
  Concentration of closed MIDD0301, Lung: 2046 nM
[8]; [19]
  Concentration of closed MIDD0301, Blood: 516 ± 180 nM
  Concentration of closed MIDD0301, Brain: 159 ± 33 nM
  Concentration of closed MIDD0301, Lung: 2046 ± 1155 nM
  Concentration of open MIDD0301, Blood: 20 ± 8 nM
  Concentration of open MIDD0301, Brain: 4 ± 2 nM
  Concentration of open MIDD0301, Lung: 32 ± 21 nM
  open MIDD0301, % of closed MIDD0301, Blood: 4%
  open MIDD0301, % of closed MIDD0301, Brain: 3%
  open MIDD0301, % of closed MIDD0301, Lung: 2%
[8]; mice, oral, under these specific conditions (Conclusions)
  MIDD0301 in non-perfused brain as % of lung concentration: less than 10%
[9]
  pH of the spectrophotometric transition: 4.34
[10]
  humoral immune response to T-dependent antigen dinitrophenyl-keyhole limpet haemocyanin: no change
  signs of toxicity: no signs of toxicity
[11]; asthmatic mice
  IL-17A, IL-4 and TNFα in the lungs: reduction
[11]; oral 100 mg/kg
  airway hyperresponsiveness to methacholine challenge: reduced airway hyperresponsiveness
  eosinophil, CD4+ T cell and macrophage numbers in the lungs: reduced
[12]; neutral pH
  aqueous solubility: > 3000 µg/mL
[12]; pH 3.9
  aqueous solubility: < 100 µg/mL
[13]
  oral dosage required to achieve pharmacological effects: 50 mg/kg

## CC(C)c1cccc(C(C)C)c1O [propofol]
ASM
  effect on airway smooth muscle: relaxed ASM
